Screens: PubChem BioAssay, several laboratories
HGIII-sPLA2 inh: Inhibits HGIII-sPLA2 liposome hydrolysis, primary screen. Q9NZ20. inhibition, % at 12.2 µM. 370,000 compounds, 0.56% hits. QFRET BODIPY PC-A2 liposome hydrolysis, fluorescence;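 active = inhibition above mean plus 3 SD of compounds lying within the high and low control bounds, cut at about 19% in these data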;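 note: 0% = median of test compound wells and 100% = no enzyme DMSO wells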
A1 inh: inhibitors of the anti-apoptotic protein A1, read as caspase activation | MEF A1-2A-BIM cells, Caspase-Glo 3/7 luminescence, 3 h; percent of clofoctol response, vehicle zero | caspase activation, % (test concentration not listed) | 330,000 compounds, 0.066% hits;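 active = over half of replicate activation scores above 10%, or exactly half above 10 with the replicate mean above 10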
Granule exo inh: lytic granule exocytosis inhibition; TALL-104 LAMP-1 surface exposure, flow cytometry; cells stimulated with thapsigargin and PMA; inhibition, % at 10 µM; 360,000 compounds, 0.66% hits; AID 651702;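 active = inhibition above about 55%, limit read from the data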
MC4R ag barr: agonists of human melanocortin 4 receptor (MC4R) beta-arrestin; P32245; U2OS MC4R beta-arrestin complementation, luminescence; percent of melanotan II response, DMSO zero; activation, % at 8.9 µM; 360,000 compounds, 0.98% hits; AID 540308;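 active = activation above a per-plate cutoff, the mean activation of sample wells on that plate plus 3 SD, cut at about 8% in these data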
Target sequence (P32245 whole entry, looked up): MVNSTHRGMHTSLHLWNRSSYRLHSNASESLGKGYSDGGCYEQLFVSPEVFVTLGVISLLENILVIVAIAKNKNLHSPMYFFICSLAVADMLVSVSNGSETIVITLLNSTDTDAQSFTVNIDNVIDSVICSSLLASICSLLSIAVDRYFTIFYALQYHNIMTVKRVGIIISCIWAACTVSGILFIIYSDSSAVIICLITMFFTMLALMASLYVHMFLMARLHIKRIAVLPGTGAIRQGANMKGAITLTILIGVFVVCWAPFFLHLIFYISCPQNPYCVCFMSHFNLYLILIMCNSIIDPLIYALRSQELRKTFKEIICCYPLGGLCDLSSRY
NTR1 ag: NTR1 (human) agonism. P30989. 330,000 compounds, 0.17% hits. activation, % at 20 µM. NTR1-U2OS beta-arrestin-GFP spot imaging, agonist mode. AID 493036;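 active = activation at or above 40% of the spot to cytoplasm intensity ratio, with at least 20 cells analyzed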;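 note: 0% = DMSO without peptide and 100% = 100 nM NTR1 peptide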
MC4R antag cAMP: human MC4R antagonism in cAMP assay; P32245; MC4R-expressing cells, MTII-stimulated cAMP, LANCE TR-FRET; inhibition, % at 6.5 µM; 360,000 compounds, 0.48% hits;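 active = inhibition above its plate's cutoff, the mean of tested wells on that plate plus 3 SD, cut at about 29% in these data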;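 note: 0% = Melanotan II alone and 100% = Melanotan II plus saturating MCL0020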
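System – human MC4R-expressing U2OS cells · Also added – Melanotan II · Dosing – one concentration, 6.5 µM nominal · Timing – 30-min compound, 1-h challenge, 1-h detection, room temperature · Measured by – Eu-cAMP/anti-cAMP TR-FRET, emission 671 nm · Replicates – singlicate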
Granule exo CP1: lytic granule exocytosis inhibition; TALL-104 cells, LAMP-1 externalization, flow cytometry; stimulated with PMA plus thapsigargin; shares compounds with Granule exo inh; 1,500 compounds, 11% hits; inhibition, % at 10 µM; in the data active = inhibition above about 60%;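 note: 0% = stimulated vehicle wells and 100% = unstimulated wells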
Starred values were filed as active, the others as inactive; / = not tested or not shown. A selection: hits, their analogues and other compounds. The true share with any hit is near 2.5%.

SMILES	HGIII-sPLA2 inh	A1 inh	Granule exo inh	MC4R ag barr	NTR1 ag	MC4R antag cAMP	Granule exo CP1
COC(=O)[C@@]12CCCCC3=C1N(CCC3)C(=O)[C@H]2CC(=O)N1CCCCC1	-1	/	/	/	/	/	/
O=C(CCS(=O)(=O)c1ccccc1)N(CCCN1CCOCC1)c1nc2ccc(F)cc2s1	3	5.3*	58*	-3	26	15	-7
Cc1cc(C(=O)CSc2nc3ccccc3[nH]2)c(C)n1CC1CCCO1 (stereo unspecified)	-8	-2	90*	7	12	19	77*
Cc1ccc(-c2nn(-c3ccccc3)cc2/C=N/n2c(-c3cccs3)n[nH]c2=S)cc1	-4	0	0	0	14	21	/
Cc1ccc(NC(=O)CNCc2ccccc2OCC(=O)Nc2ccc(I)cc2)cc1	7	/	/	/	/	/	/
CCOC(=O)c1c(NC(C)=O)sc2c(OCCN(CC)CC)c(Br)ccc12	-1	1	9	-4	32	-5	/
Cc1ccc(NC(=O)c2cc(-n3cnnc3)ccc2Cl)cc1	3	0	-3	-1	1	2	/
CSc1cccc(NC(=O)c2cccc3cccnc23)c1	-11	0	82*	1	10	13	-14
CCN(CC)CCNc1nc(-c2ccc(OC)cc2)c(-c2ccc(OC)cc2)s1	6	0	66*	2	0	5	-2
Cc1ccc(C)c(CN2CCC(CNC(=O)Nc3ccc(F)c(Cl)c3)CC2)c1	-20	-1	58*	5	5	3	0
CCOC(=O)C1CCCN(Cc2ccc(OCc3ccccc3)c(OC)c2)C1 (stereo unspecified)	-6	1	57*	-1	2	6	-13
CCN(Cc1ccccc1OC)CC1CCCN(CCc2cccc(OC)c2)C1 (stereo unspecified)	9	0	63*	-2	0	1	-11
COc1ccccc1-n1c(SCC(=O)NCc2ccc3c(c2)OCO3)nc2cc([N+](=O)[O-])ccc21	7	-1	95*	-1	23	9	0
CC1(C(=O)N2CCC(Oc3cccnc3)CC2)CC1	3	/	/	/	/	/	/
Cc1ccc(-c2csc(/C(C#N)=C/Nc3ccccc3SC(F)(F)F)n2)c(C)c1	3	1	-15	-1	0	10	/
Cc1ccc2c(c1)C(=O)C(=O)N2CC(=O)OC(C)C	0	0	5	0	1	5	/
CCCCCCCCN1C(=O)[C@@H](CC(=O)NCCc2ccccc2OC)C[C@@]2(C(=O)OC)C1=C[C@H](C1CCCC1)O[C@@H]2C	-4	/	/	/	/	/	/
Cc1ccc2sc(N(CCCN(C)C)C(=O)c3ccc(S(=O)(=O)N(C)Cc4ccccc4)cc3)nc2c1C	-21	0	66*	5	25	20	58
CN(C)c1ccc(N=Cc2ccco2)cc1	/	-1	9	-2	1	-1	/
Cc1ccc2c(C)c(C(=O)Nc3ccc(S(N)(=O)=O)cc3)oc2c1C	6	-1	15	4	1	4	/
CC(C)(C)[C@@H]1COC(=O)[C@@H](Cc2ccc(F)cc2)C/C=C\C[C@H](CC(=O)N(CCO)Cc2ccccc2)C(=O)N1	-19	1	57*	1	4	1	-16
CC(=O)N1c2ccccc2S(=O)(=O)c2c1ccc1ccccc21	5	/	79*	-2	/	-1	-13
O=C(COC(=O)c1ccco1)NC1CCCC1	1	0	72*	-3	0	8	-13
COc1cc(OC)c(OC)cc1CNC(=O)c1cc(=O)[nH]c2ccccc12	3	2	-12	2	-2	9	/
Cc1cc(O)c(-c2cc(O)c(C)cc2O)cc1O	-8	-1	102*	-5	1	4	23
SMILES	HGIII-sPLA2 inh	A1 inh	Granule exo inh	MC4R ag barr	NTR1 ag	MC4R antag cAMP	Granule exo CP1
OC(CNCCc1ccccc1)COc1ccc(OCC(O)CNCCc2ccccc2)cc1 (stereo unspecified)	-6	0	-1	-1	5	-5	/
CCCOc1ccc(-c2nc(N3CCN(CC)CC3)c3ccccc3n2)cc1	5	0	82*	1	2	3	-10
COc1ccc(OC)c(NC(=O)CN(Cc2ccc(F)cc2)C2CCCCC2)c1	-9	0	76*	0	5	20	-11
O=C1NC(c2ccccc2)(c2ccccc2)C(=O)N1CNc1ccccn1	12	/	/	/	/	/	/
O=C(NCCCc1ccccc1)[C@H](CO)NC1(C(=O)NCCc2c[nH]c3ccccc23)CCCCC1	-82	/	/	/	/	/	/
COc1ccc2oc(=O)cc(CN(C)Cc3ccccc3)c2c1	7	0	72*	3	1	-6	0
Cc1ccc(C)c(OCCn2cc(/C=C(\C#N)C(=O)NCc3cccs3)c3ccccc32)c1	-4	0	0	-2	2	1	/
CCn1nc(C)cc1C(=O)NC1CCCc2c1cnn2-c1ccc(C)c(C)c1 (stereo unspecified)	-5	0	60*	0	0	9	-12
Cn1cncc1C#Cc1c(-c2ccc(S(C)(=O)=O)cc2)sc2ccccc12	0	/	103*	3	15	28	97*
COc1ccc(-c2nc3c4ccccc4ccn3c2CN2CCOCC2)cc1OC	3	-1	-3	0	2	0	/
COc1ccc(NC(=S)NCCN2CCOCC2)cc1	8	0	-1	-1	0	12	/
CCC[C@@H](/C=C/C(=O)OC(C)(C)C)Sc1ccc(OC)cc1	7	/	/	/	/	/	/
Cc1cc(C)nc(NC(=NCCc2c[nH]c3ccccc23)NC(=O)C(C)(C)C)n1	-18	-1	83*	0	20	18	-3
O=[N+]([O-])c1ccc(C[n+]2cccc3c4ccccc4ccc32)cc1	1	1	-1	0	-1	12	/
CCc1ccc(NC(=O)NCC2CCN(Cc3cccc(Cl)c3)CC2)cc1	-19	1	61*	3	0	-1	-4
COC(=O)C(NC(=O)CNS(=O)(=O)c1ccc(Br)cc1)c1ccccc1 (stereo unspecified)	-8	0	62*	-1	0	7	-5
c1ccc(-c2csc3ncnc(N4CCN(Cc5ccc6c(c5)OCO6)CC4)c23)cc1	1	0	76*	2	21	12	-4
